Shown are actives, neighbours in structure and some others; about 2.9% of the full set was active somewhere.
Runt-SMMHC FRET: Runt domain-CBFb-SMMHC interaction inhibition | Cerulean-Runt/Venus-CBFb-SMMHC FRET ratio 530/480, 1 h | inhibition, % at 20 µM | actives 0.74% (n = 220,000) | AID 1434 | Q01196+Q13951;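 active = mean inhibition across duplicate retests at 20 µM reaching about 50%, limit read from the data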;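 note: 0% = DMSO wells and 100% = wells with excess untagged CBFb-SMMHC; inhibitors lower the FRET ratio by blocking Runt binding to CBFb-SMMHC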
KLK7 zymogen act: proKLK7 (human) activation, primary screen; activation, % at 7 µM; actives 0.9% (n = 370,000); AID 652039; purified proKLK7, EDANS-DABCYL substrate fluorescence; 100% is mature enzyme control, 0% vehicle; P49862;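 active = activation above the mean of all tested compounds plus 3 SD, computed per campaign excluding outliers beyond control limits, cut at about 13% in these data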
Wee1 degr inh: inhibitors of human Wee1 degradation. P30291. HeLa Luc-Wee1K328M stability, luciferase luminescence; 100% = proteasome inhibitor MG132 effect. reporter increase, % at 5 µM. actives 1.2% (n = 220,000);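 active = activation above the mean of all tested compounds plus 3 SD, set per screening run, cut at about 8.8% in these data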;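 note: cells exposed to compound for 20 h before luminescence read; 0% = DMSO alone and 100% = MG132 at 30 µM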
Target sequence (P30291 whole entry K328M): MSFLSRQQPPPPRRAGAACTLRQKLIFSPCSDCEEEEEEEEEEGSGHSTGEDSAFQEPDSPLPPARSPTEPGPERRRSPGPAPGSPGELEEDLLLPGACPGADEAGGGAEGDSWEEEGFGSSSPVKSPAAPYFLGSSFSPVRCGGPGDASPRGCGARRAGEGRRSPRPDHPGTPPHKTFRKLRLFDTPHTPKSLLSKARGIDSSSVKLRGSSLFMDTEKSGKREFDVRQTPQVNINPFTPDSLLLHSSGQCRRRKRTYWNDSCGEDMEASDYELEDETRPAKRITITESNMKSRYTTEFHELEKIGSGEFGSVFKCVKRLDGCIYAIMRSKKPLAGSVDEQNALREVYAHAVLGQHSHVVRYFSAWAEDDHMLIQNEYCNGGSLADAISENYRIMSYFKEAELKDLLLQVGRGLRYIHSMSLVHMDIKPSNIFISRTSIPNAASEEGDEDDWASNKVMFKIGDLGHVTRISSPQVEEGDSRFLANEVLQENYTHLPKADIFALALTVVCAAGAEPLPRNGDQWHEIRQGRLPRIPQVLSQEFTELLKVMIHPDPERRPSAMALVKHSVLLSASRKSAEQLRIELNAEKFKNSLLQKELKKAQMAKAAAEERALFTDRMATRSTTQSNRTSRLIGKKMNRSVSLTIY
AI-2 QS mod: modulates the Vibrio harveyi AI-2 quorum sensing system; AID 2094; actives 0.4% (n = 300,000); activity change, % at 7.5 µM; Vibrio harveyi JMH597 AI-2 luminescence/OD600 ratio, 9 h; stronger effect = lower value; strain lacks LuxN and CqsS sensors; 0 = neutral-control median; in the data active = activity change below about -75%, passing the limit was not always enough; inconclusive = no clear call, values can overlap the other calls;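 note: luminescence divided by OD600 gain over 9 h not by final OD600 alone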
RanGTP-Impb inh: disruptors of Ran-importin-beta complex formation – biochemical, FRET, CFP-Ran, YFP-importin-beta, homogeneous, primary screen. inhibition, % (no concentration beside the values). AID 2216. cell-free CFP-Ran/YFP-importin-beta FRET ratio. actives 1.1% (n = 300,000);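 active = more than half of the replicate wells show a fall in the fluorescence ratio signal beyond about 16%, limit read from the data, passing the limit was not always enough; inconclusive = exactly half of the replicate wells pass the set limit; inactive = fewer than half of replicates pass the limit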;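 note: 0% = DMSO wells and 100% = Ran loaded with GDP instead of GTP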
Runt-CBFb FRET: Runt domain-CBFb interaction inhibition | AID 1496 | inhibition, % at 20 µM | Cerulean-Runt/Venus-CBFb FRET ratio 530/480, 1 h | actives 0.46% (n = 220,000) | Q01196+Q13951;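 active = inhibition over about 50% at 20 µM in the single-dose screen, limit read from the data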;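 note: 0% = DMSO wells and 100% = excess unlabeled CBFb competitor control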
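Schedule: protein complex preformed 1 h, compound exposure 1 h, room temperature, dark; test system: Cerulean-labeled Runt domain protein; amount: 100 nM per protein; buffer or medium: Tris 50 mM pH 7.5, KCl, K2SO4, 0.01% BSA; read-out: loss of energy transfer signal; detection: FRET fluorescence; controls: 5 µM unlabeled CBFb as full-inhibition high control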
Runt-CBFb TRFRET: disrupts human RUNX1 Runt domain binding to CBFb. shares compounds with Runt-CBFb FRET. inhibition, % at 20 µM. TR-FRET RUNX1 Runt domain-CBFb binding. actives 20% (n = 480); in the data active = inhibition above about 40%
* hit, by the source's call; ? = inconclusive; nt = no result shown.

SMILES | Runt-SMMHC FRET | KLK7 zymogen act | Wee1 degr inh | AI-2 QS mod | RanGTP-Impb inh | Runt-CBFb FRET | Runt-CBFb TRFRET
O=C1CC(N2CCOCC2)C(=O)N1Cc1ccc(N2CCCC2=O)cc1 (configuration not stated) | 0 | -1 | -1 | 9 | 3 | 2 | nt
c1ccc(-c2nnc(-c3c[nH]c4ccccc34)nc2-c2ccccc2)cc1 | -4 | -1 | 4 | 16 | -1 | 2 | nt
CCC(C)(C)NC(=O)C1CCN(c2nc(OC)nc(OC)n2)CC1 | 1 | 0 | -3 | 21 | 4 | -2 | nt
COC(=O)[C@]12C[C@H](CC(=O)N3CCN(C(=O)C4CC4)CC3)C(=O)N(Cc3cccc4ccccc34)C1=C[C@H](COCc1ccccc1)O[C@@H]2C | nt | 0 | nt | nt | nt | nt | nt
CCOC(=O)c1cc2c(=O)n3ccccc3nc2n(CCOC)c1=NC(=O)C(C)(C)C | -16 | 13 | -2 | 5 | 77* | 77* | -7
CC(=O)N(c1ccc2oc(=O)sc2c1)S(=O)(=O)c1ccccc1 | 38 | 0 | 0 | 8 | 0 | 60* | 17
O=C1OC(c2ccccc2)=N/C1=C\C=C\c1ccccc1[N+](=O)[O-] | 67 | 0 | -1 | 17 | 2 | 74* | 32
COc1ccc(O[C@@H]2O[C@H](COC(C)=O)[C@@H](OC(C)=O)[C@H](OC(C)=O)[C@H]2NC(C)=O)cc1 | 2 | 0 | 7 | 20 | -3 | -1 | nt
CNC(=O)/C(C#N)=C/c1c(N(Cc2ccccc2)Cc2ccccc2)nc2ccccn2c1=O | 90* | 2 | -2 | 32 | 1 | 63* | 3
COCCOC(=O)C(C#N)c1nc2ccccc2nc1N1CCN(Cc2ccccc2)CC1 (configuration not stated) | 97* | nt | 2 | 26 | 6 | 53* | 1
COc1cccc(Cn2c(N)c(C#N)c3nc4ccccc4nc32)c1OC | 22 | -208 | -3 | -4 | 9 | 37 | nt
C=CCOC(=O)C1=C(C)N=c2s/c(=C3\C(=O)N(CC(=O)O)c4ccccc43)c(=O)n2C1c1ccc(OC)cc1 (configuration not stated) | -35 | 0 | 2 | 10 | -4 | 53* | 29
O=S(=O)(Nc1ccc(-c2nc3cccnc3s2)cc1)c1ccc(Cl)s1 | nt | 0 | -3 | 18 | ? | 68* | 30
Oc1ccc(O)c(Cc2nc3ccccc3s2)c1 | 10 | -1 | 5 | 6 | 1 | 51* | 43*
O=C(Nc1ccc(-c2nc3ccccc3s2)c(O)c1)C1=COCCO1 | 128* | -14 | 1 | 26 | -31 | 59* | 2
CCOC(=O)N1CCN(C(=O)COc2cc(C)c(Cl)c(C)c2)CC1 | -4 | -1 | 0 | 11 | 0 | 1 | nt
O=C(CSc1nc2ccccc2s1)Nc1cc(C(=O)O)cc(C(=O)O)c1 | 52 | 0 | 0 | 12 | -1 | 55* | 33
Cc1nn(-c2ccccc2)cc1C(c1c(N)[nH]c(=S)[nH]c1=O)c1c(N)[nH]c(=S)[nH]c1=O | 41 | 1 | 1 | 18 | -1 | 56* | 58*
COCCCNC(=S)N/N=C/c1ccc(N(C)C)cc1Cl | 22 | -9 | 1 | 13 | 2 | 1 | nt
CCOC(=O)N1CCN(C(=O)/C=C/c2ccc([N+](=O)[O-])cc2)CC1 | 3 | 0 | 1 | 21 | -2 | -1 | nt
Fc1cccc(C[n+]2csc3ccccc32)c1 | 70 | 0 | -1 | 16 | 5 | 56* | -10
Fc1ccc(-c2ccnc3nc(-n4cccc4)nn23)cc1 | -2 | 0 | -2 | 30 | -3 | -1 | nt
CCOC(=O)c1c(NC(=O)c2ccccc2)sc2c1CCc1ccccc1-2 | 27 | 0 | 1 | -10 | 1 | 55* | 6
Cc1ccc2nc(/C(C#N)=C/c3ccccc3C(=O)O)[nH]c2c1 | nt | -1 | nt | 23 | 8 | nt | nt
CC(C)CNC(=O)CN1c2cccc3cccc(c23)S1(=O)=O | nt | 8 | nt | 20 | 0 | nt | nt
SMILES | Runt-SMMHC FRET | KLK7 zymogen act | Wee1 degr inh | AI-2 QS mod | RanGTP-Impb inh | Runt-CBFb FRET | Runt-CBFb TRFRET
CC(C)N(c1cc(=O)nc2ccccn12)C(C)C | nt | -1 | nt | nt | nt | nt | nt
CC(C)C(C)(C#N)NC(=O)CSc1nnc(-c2ccncc2)n1Cc1ccccc1 (configuration not stated) | 32 | 0 | -2 | 33 | 1 | 56* | 2
Cc1nnc(Sc2cc(NCCO)c([N+](=O)[O-])c3nonc23)s1 | 31 | 0 | 8 | ? | -1 | 52* | 27
CN1CCc2c(sc3c2C(=O)NC(c2cccc(OC(=O)c4cccs4)c2)N3)C1 (configuration not stated) | 106* | 0 | 3 | 7 | 140* | 51* | 6
Oc1ccc(N=Cc2ccc(-c3cccs3)s2)cc1 | nt | -87 | 0 | 33 | 28* | 69* | 50*
Cc1cc(C)c2c(n1)sc1c(-c3ccccc3)c(C#N)c(N)nc12 | 83* | -2 | -1 | 20 | 82* | 60* | 2
Cc1cccc2c1-c1sc(C(=O)N3CCCCC3)cc1CO2 | nt | -21 | nt | -38 | -3 | nt | nt
COc1ccc2cc(CN(Cc3ccco3)C(=S)NCC3CCCO3)c(=O)[nH]c2c1 (configuration not stated) | nt | 0 | -2 | 3 | 1 | nt | nt
CN(C)S(=O)(=O)c1ccc(=S)[nH]c1 | 43 | 0 | -3 | 2 | 0 | 50* | -61
COc1ccc(C2CC(=O)N3CN(c4ccc(C)c(Cl)c4)CSC3=C2C#N)cc1 (configuration not stated) | 38 | 2 | -1 | 18 | ? | 88* | 8
CCC(=O)/C=C1/Sc2ccccc2N1CC | 44 | 0 | -1 | 16 | 1 | 55* | 12
O=S(=O)([N-]c1nc2ccccc2nc1-n1cc[n+](Cc2ccccc2)c1)c1ccccc1 | 36 | 4 | -3 | 27 | ? | 17 | nt
Cc1cc(N2CCNC[C@@H]2C)ccc1N1CCS(=O)(=O)CC1 | nt | 0 | nt | nt | nt | nt | nt
Cc1coc2cc3oc(=O)c(Cc4ccccc4)c(C)c3cc12 | 13 | -6 | -3 | -18 | 7 | 8 | nt
CC(C)(C)OC(=O)N1CCC(C(=O)N2CCOCC2)CC1 | 0 | 0 | -2 | 0 | 1 | 84* | -50
CC(C)Cn1c(N)c(C(=O)COC(=O)CCNS(=O)(=O)c2ccccc2)c(=O)n(C)c1=O | nt | 0 | nt | 19 | ? | nt | nt

From PubChem
